From PubChem BioAssay
Active and inactive are the calls of the source.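 How the source made its calls, unless noted: active means viability at or under a set limit in both replicates, limit being median viability minus 3 SD (cut at about 48% in these data, passing the limit was not always enough); inconclusive means at or under the limit in just one replicate; inactive means at or above the limit in both replicates.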

Tests used:
[1] = reduced viability of SK-BR-3 breast cancer cells – cell-based, 24 h, human, pilot screen (AID 572;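 active means viability at or below 10% of carrier control in both of two separate runs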;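 further: compound exposure lasted between 18 and 24 h rather than exactly 24 h; 100% = carrier-treated control wells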); conditions: SK-BR-3 viability, CellTiter-Glo luminescence, at 10 µM, stronger effect = lower value
[2] = HUVEC growth inhibition – cell-based, human, primary screen (AID 575;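 active means viability at or below 30% in both replicate assays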;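 further: 100% = median of untreated cell wells with 0.1% DMSO on each plate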); conditions: HUVEC proliferation, CellTiter-Glo luminescence, 72 h; at 10 µM; stronger effect = lower value
Summary of the method: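 Test system: HUVEC primary cells. Quantity: 1250 endothelial cells in each well. Dosing: single-point 10 µM, DMSO 0.1% final. Incubation: 72 h treatment at 37 °C. Measured by: CTG luminescence. Control set: DMSO cell controls and MePR drug controls. Plate: collagen-coated 384-well format.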

[3] = H69AR cell proliferation blockers – human, duplicate replicates, primary screen (AID 580); conditions: H69AR lung tumor cells viability, ATP luminescence, 72 h; at 10 µM; stronger effect = lower value;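 further: 100% = mean luminescence of untreated wells and 0% = no signal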
[4] = MRP1 drug-resistance reversers in H69AR cells – cell-based, doxorubicin co-treatment, pilot screen (AID 601;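 active means viability loss from added drug above about 55%, and viability with drug at most 40%, in both replicates, limit read from the data, passing the limit was not always enough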); conditions: CellTiter-Glo, 72 h, at 10 µM; for differential viability (reversal): stronger effect = higher value
[5] = yeast transport mutant growth inhibition pilot in 384-well plates, post-Golgi transport modulator project (AID 636; in the data active means inhibition above about 31%); conditions: absorbance 615 nm, about 18 h, stronger effect = higher value
[6] = growth suppression of yeast trafficking mutant, preliminary HTS, modulators of trafficking downstream of Golgi apparatus project, 1536-format plate, OD 615 nm (AID 637; in the data active means inhibition above about 30%); conditions: yeast transport mutant growth, absorbance 615 nm, 18 h; stronger effect = higher value
[7] = H69AR cells + 2 uM doxorubicin, measured here: viability with 2 uM doxorubicin, stronger effect = lower value
[8] = H69AR cells, compound alone cytotoxicity

| SMILES | viability [1] | viability [2] | viability [3] | differential viability (reversal) ([4]; H69AR cells + 2 uM doxorubicin) | viability [4, 7] [%] | viability [4, 8] [%] | inhibition [5] | inhibition [6] |
| --- | --- | --- | --- | --- | --- | --- | --- | --- |
| CCOc1ccccc1C1N(c2ccc(F)cc2)C(=O)C2CCCN21 (configuration not stated) | 109% (inactive) | 111% (inactive) | 99% (inactive) | 19.2% (inactive) | 79.8 | 99 | -4.4% (inactive) | 2.18% (inactive) |
| CC(=O)Nc1ccc(N=Cc2nc(-c3ccc(C)cc3)oc2O)cc1 | 102% (inactive) | 96.2% (inactive) | 94.5% (inactive) | 1.61% (inactive) | 92.9 | 94.5 | 0% (inactive) | -1.8% (inactive) |
| O=C(COC(=O)C12CC3CC(CC(C3)C1)C2)NCc1ccco1 | 101% (inactive) | 98.5% (inactive) | 64.6% (inactive) | -21.4% (inactive) | 86 | 64.6 | -4.16% (inactive) | -3.93% (inactive) |
| N#Cc1cc2ccccc2nc1SCC(=O)Nc1ccccc1N1CCOCC1 | 93% (inactive) | 64.4% (inactive) | 82.2% (inactive) | -10.8% (inactive) | 93 | 82.2 | -3.25% (inactive) | 0.33% (inactive) |
| O=C(CCn1c(=O)oc2ccccc21)N1CCN(c2ccccc2Cl)CC1 | 72% (inactive) | 54.2% (inactive) | 11.2% (active) | -55.1% (inactive) | 66.3 | 11.2 | 7.3% (inactive) | -2% (inactive) |
| CCN(CC)CCOC(=O)C1(c2ccc(OC)c(OC)c2)CCCC1 | 89% (inactive) | 99.6% (inactive) | 82.7% (inactive) | 2.25% (inactive) | 80.5 | 82.7 | -5.14% (inactive) | 1.45% (inactive) |
| O=S(=O)(c1ccc2c(c1)OCCO2)N1CCC(n2nnc3cc(F)ccc32)CC1 | 91% (inactive) | 74.8% (inactive) | 84.2% (inactive) | -5.86% (inactive) | 90.1 | 84.2 | -9.04% (inactive) | -1.77% (inactive) |
| Cc1ccc(OCC2Cn3c(nc4c3c(=O)n(C)c(=O)n4C)O2)cc1 (configuration not stated) | 91% (inactive) | 96% (inactive) | 93% (inactive) | -3% (inactive) | 96 | 93 | -8.36% (inactive) | 2.91% (inactive) |
| COc1ccc(CN(C(=O)CN2C(=O)COc3ccccc32)C2CCCC2)c(OC)c1 | 110% (inactive) | 87.4% (inactive) | 92.5% (inactive) | 4.62% (inactive) | 87.9 | 92.5 | -4.52% (inactive) | -0.18% (inactive) |
| CC(=O)Nc1c(O)n(C)c2ccccc12 | 65% (inactive) | 103% (inactive) | 96.3% (inactive) | -14.5% (inactive) | 111 | 96.3 | -5.75% (inactive) | 4.55% (inactive) |
| O=C1OC(c2ccc(O)cc2)(c2ccc(O)cc2)c2ccccc21 | 83% (inactive) | 48.8% (inactive) | 102% (inactive) | 4.57% (inactive) | 97.7 | 102 | -2.73% (inactive) | 8.67% (inactive) |
| COc1ccc(NC(=O)Cn2nnc(-c3ccccc3F)n2)cc1Cl | 116% (inactive) | 104% (inactive) | 95.5% (inactive) | 3.27% (inactive) | 92.3 | 95.5 | -8.22% (inactive) | 0.18% (inactive) |
| O=C(C1CCCCC1)N1CC(=O)N2CCc3ccccc3C2C1 (configuration not stated) | 104% (inactive) | 107% (inactive) | 96.7% (inactive) | -3.46% (inactive) | 100 | 96.7 | -0.91% (inactive) | -0.83% (inactive) |
| Cc1ccc(-c2nn(-c3ccccc3)cc2/C=C(\C#N)c2cccc(C#N)c2)o1 | 71% (inactive) | 92% (inactive) | 71.6% (inactive) | -1.65% (inactive) | 73.3 | 71.6 | -9.32% (inactive) | 5.27% (inactive) |
